# Rows were chosen to be rich in hits. Some 2% of all compounds tested hit in one or more screens of this group.
# dFosB act: activators of delta FosB homodimer, primary screen, biochemical, fluorescence polarization, TAMRA-CDK5 oligo, single point. 0.99% of 340,000 active. activation, % at 25 µM. Protein FosB (Mus musculus), P13346. purified delta FosB; percent of positive-control signal above neutral wells;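 active = mean activation above about 17%, with every replicate also reaching it, limit read from the data, passing the limit was not always enough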
# SR-BI DiI inh: inhibitors of SR-BI mediated HDL lipid uptake, primary screen, ldlA[mSR-BI] cells, fluorescence, single point; AID 488896, 2010; Scavenger receptor class B member 1 (Mus musculus), Q61009; inhibition, % at 12.5 µM; 0.96% of 320,000 active; ldlA[mSR-BI] CHO cells, DiI-HDL uptake fluorescence, 3 h;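 active = mean replicate inhibition of at least 70% and a set share of replicates each scoring 70 or more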;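 note: 0% = median of neutral control wells and 100% = median of positive control wells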
# SR-BI uptake up: activators of SR-BI mediated DiI-HDL uptake, primary screen, ldlA[mSR-BI] CHO cells, DiI fluorescence. 3 h; 100 = double the neutral-control signal. activation, % at 12.5 µM. 0.096% of 320,000 active. AID 504775, 2011;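 active = mean replicate activation of at least 60% and every replicate at or above 60%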;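 note: 0% = median plate neutral-control signal and 100% = twice that signal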
#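 Test system: SR-BI-overexpressing, LDLR-lacking CHO cells; Medium: Ham's F12 with 0.5% BSA, HEPES 25 mM, pH 7.4; Schedule: 3 h, 37 °C; Technique: bottom-read fluorescence, 550/595 nm.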
# CDK5 inh: inhibitors of human CDK5/p35 kinase, primary screen, biochemical, single concentration; Cyclin-dependent kinase 5 (Homo sapiens) + Cyclin-dependent kinase 5 activator 1 (Homo …; inhibition, % at 10 µM; 0.01% of 330,000 active; Recombinant CDK5/p35, ADP-Glo luminescence, 60 min;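 active = highest replicate inhibition of at least 50% and at least 75% of replicates reaching 50%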;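 note: plate controls were DMSO neutral control for no effect and GW8510 at 10 µM for full effect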
# Target sequence (Q00535 whole entry, looked up): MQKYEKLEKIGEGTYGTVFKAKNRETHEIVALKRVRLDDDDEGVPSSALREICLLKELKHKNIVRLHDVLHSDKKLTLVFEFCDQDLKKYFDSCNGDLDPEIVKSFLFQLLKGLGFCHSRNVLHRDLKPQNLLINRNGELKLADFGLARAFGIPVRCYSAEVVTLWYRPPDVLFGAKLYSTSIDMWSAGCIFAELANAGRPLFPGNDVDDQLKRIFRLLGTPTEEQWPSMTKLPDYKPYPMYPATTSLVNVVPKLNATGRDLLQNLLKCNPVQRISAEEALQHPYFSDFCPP
# Target sequence (Q15078 whole entry, looked up): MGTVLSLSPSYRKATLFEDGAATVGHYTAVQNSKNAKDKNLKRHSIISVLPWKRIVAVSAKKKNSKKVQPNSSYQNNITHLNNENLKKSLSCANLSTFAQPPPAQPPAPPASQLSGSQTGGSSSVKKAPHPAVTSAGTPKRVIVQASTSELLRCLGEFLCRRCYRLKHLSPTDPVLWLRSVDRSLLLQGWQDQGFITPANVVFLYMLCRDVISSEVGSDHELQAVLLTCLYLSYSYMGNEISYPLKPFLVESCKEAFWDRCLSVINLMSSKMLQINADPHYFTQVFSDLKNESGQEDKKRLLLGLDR
# Starred values were filed as active, the others as inactive; · = not tested or not shown.
SMILES,dFosB act,SR-BI DiI inh,SR-BI uptake up,CDK5 inh
CNC(=O)CSc1nc2cccnc2n1-c1ccc(F)cc1,0,-7,7,1
COc1cccc(CNC(=O)C(C(=O)NCc2cccc(OC)c2)c2ncc(C(F)(F)F)cc2Cl)c1,-3,37,-37,1
COc1ccccc1CNC(=O)CCC1N=C2c3ccccc3N=C(SCC(=O)NCC3CCCO3)N2C1=O (stereo not drawn),-12,16,-16,-1
Cc1ccc(N=Nc2c(N)n[nH]c2N)cc1,0,-13,13,0
COc1ccc(N2CCN(C(=O)C(Cc3ccccc3)NC(=O)c3ccccc3)CC2)cc1 (stereo not drawn),-9,37,-37,0
Cc1nnc(SCC(=O)NC2CCCCC2C)s1 (stereo not drawn),1,-9,9,2
CCOC(=O)CN1C(=O)N[C@@H](c2cccc(C(F)(F)F)c2)[C@@H](C(=O)OC)[C@H]1C,0,-5,5,0
COc1cccc(NC(=O)c2nnn(CC(=O)Nc3cc(C)cc(C)c3)c2N)c1,4,12,-12,0
Cc1ccccc1C(=O)Nc1ccc(C(=O)N/N=C/c2ccc(F)cc2)cc1,14,84*,-84,0
C=CCNC(=S)N/N=C/c1ccc(-c2ccc(Cl)cc2Cl)o1,3,71*,-71,-1
CCOc1c(Br)cc(Br)cc1/C=C1\SC(N)=NC1=O,25*,25,-25,5
CSc1nc(N)nc2c1ncn2CC(=O)N[C@H](CO)Cc1c[nH]c2ccccc12,1,11,-11,2
O=C(COC(=O)C1CCC1)NCc1ccc(F)cc1,-8,-42,42,0
Cc1n[nH]c(C)c1S(=O)(=O)N(CC(=O)N1CCc2ccccc21)c1ccc(C(C)C)cc1,50*,-8,8,1
COc1cc(NC(=S)NC(=O)c2c(OC)cccc2OC)ccc1NC(=O)c1cccs1,0,74*,-74,1
Cc1ccccc1C(=O)OCC(=O)NCC1COc2ccccc2O1 (stereo not drawn),1,0,0,1
COc1ccccc1C(=O)Nc1cc2cc(Br)ccc2oc1=O,3,100*,-15,-1
COc1ccc(CNC(=O)COc2ccc(Br)c(C)c2)cc1,2,-3,3,-2
Cc1cccc(N=Nc2c(N)n[nH]c2-c2ccc(Cl)cc2)c1,-6,71*,-71,1
C=CC(=O)Nc1cccc(Oc2ccnc(Nc3ccc(N4CCN(C)CC4)cc3)n2)c1,66*,11,-11,0
COc1ccc(-c2[nH]c(-c3ccccc3)nc2SCC(=O)NC2CCCC2)cc1,-4,43,-43,0
CCN(CC)C(=O)CNC(=O)c1nn(-c2ccc(OC)c(Cl)c2)c(=O)c2ccccc12,-25,-14,14,0
CCCCC(CC)C(=O)Nc1cc(=O)[nH]c2nc3ccccc3n12 (stereo not drawn),-12,-410,410*,-4
C#CCOc1ccc(Cl)cc1/C=N/O,-3,-5,5,1
C=Cc1ccc(N=Cc2c(O)ccc3ccccc23)cc1,-2,75*,-75,-1
SMILES,dFosB act,SR-BI DiI inh,SR-BI uptake up,CDK5 inh
O=C(N/N=C/c1cccc([N+](=O)[O-])c1)c1cc(-c2ccc3c4c(cccc24)CC3)n[nH]1,3,45,-45,-1
Cc1ccsc1C(=O)OCc1nc2ccsc2c(=O)[nH]1,-1,-13,13,-1
NC(=O)c1ccc(Oc2ccc3c(c2)CCC3)c([N+](=O)[O-])c1,-8,-5,5,-1
Cc1c(NC(=O)c2nn3c(C(F)(F)F)cc(-c4ccccc4)nc3c2Cl)c(=O)n(-c2ccccc2)n1C,-6,29,-29,1
CN(C)c1ccc(P(=O)(OC2CCCCC2)C(O)c2ccncc2)cc1 (stereo not drawn),-1,-7,7,-2
COc1ccc(C(=O)CSc2nnc(CNc3ccc(C)cc3C)o2)cc1,-1,11,-11,-2
CC1CCN(c2nc(-c3ccncc3)nc3ccccc23)CC1,-31,80*,-80,0

# Compound activity from PubChem.
